In ChEMBL document CHEMBL1129609, “Synthesis and antiviral activity evaluation of some new aminoadamantane derivatives. 2” (1996):
Values after ≈ are worked out from the molar mass of the structure shown.

Tests used:
[1] = test system: MDCK; test: Antiviral activity tested against influenza A,H1N1 virus infected MDCK cell lines.; format: functional; conditions: Canis lupus familiaris
[2] = Antiviral activity against influenza A,H3N2 virus infected MDCK cell lines.; format: functional
[3] = test system: Influenza B virus; test: Antiviral activity against influenza B virus infected MDCK cell lines.; format: functional
[4] = test system: MDCK; test: Antiviral activity of compound was tested against morphology virus infec+ted MDCK cell lines.; format: functional; conditions: Canis lupus familiaris
[5] = Antiviral activity against influenza A,H2N2 virus infected MDCK cell lines.; format: functional
[6] = test system: Human immunodeficiency virus 2; test: Antiviral activity against HIV-2 virus infected CEM cell lines.; format: functional, CCRF-CEM
[7] = test system: CCRF-CEM; test: Cytotoxicity against CEM cell lines.; format: functional; conditions: Homo sapiens
[8] = test system: Human immunodeficiency virus 1; test: Antiviral activity against HIV-1 virus infected CEM cell lines.; format: functional, CCRF-CEM
[9] = test system: Human alphaherpesvirus 1; test: Antiviral activity against HSV-1 virus infected HEF cell lines.; format: functional
Method in brief: (§1)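 Human embryonic fibroblasts, from embryonic lung or embryonic skin-muscle, infected with the virus. Endpoint is the minimum inhibitory concentration that reduces virus-induced cytopathicity by 50%. Values are averages of at least two separate experiments.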

[10] = test system: Human alphaherpesvirus 2; test: Antiviral activity against HSV-2 virus infected HEF cell lines.; format: functional; method in brief: as §1
[11] = test system: Human alphaherpesvirus 1; test: Antiviral activity against TK-HSV-1 virus infected HEF cell lines.; format: functional; method in brief: as §1
[12] = test system: HEF; test: Effects on cell morphology of HEF cell lines.; format: functional; conditions: Homo sapiens
Method in brief: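 Human embryonic skin-muscle fibroblasts were examined under the microscope for changes in normal cell morphology. The value is the minimum concentration causing a microscopically detectable alteration, averaged from at least two separate experiments.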

[13] = test system: Vaccinia virus; test: Antiviral activity against vaccinia virus infected HEF cell lines.; format: functional; conditions: Orthopoxvirus vaccinia; method in brief: as §1
[14] = test system: Enterovirus C; test: Antiviral activity against polio 1 virus infected HeLa cell lines.; format: functional
Method in brief: (§2)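 Vero (African green monkey kidney), HeLa (human epithelial) or HEL (human embryonic lung) cell monolayers infected with the virus. Readout is the minimum inhibitory concentration that reduces virus-induced cytopathicity by 50%. Values are averages of at least two separate experiments.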

[15] = test system: Vesicular stomatitis virus; test: Antiviral activity against vesicular stomatitis virus infected HeLa cell lines.; format: functional; method in brief: as §2
[16] = test system: Coxsackievirus B4; test: Antiviral activity against Coxsackie B4 virus infected HeLa cell lines.; format: functional; conditions: Enterovirus B; method in brief: as §2
[17] = test system: Human betaherpesvirus 5; test: Antiviral activity against HCMV virus infected HEL cell lines.; format: functional; method in brief: as §2
[18] = test system: Human alphaherpesvirus 3; test: Antiviral activity against TK+VZV virus infected HEL cell lines.; format: functional; method in brief: as §2
[19] = test system: Human alphaherpesvirus 3; test: Antiviral activity against TK-VZV virus infected HEL cell lines.; format: functional; method in brief: as §2
[20] = test system: HEL; test: Inhibition of HEL cell proliferation.; format: functional; conditions: Homo sapiens
Method in brief: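 Human embryonic lung fibroblasts were used for the proliferation assay. The value is the concentration that reduces cell proliferation by 50%, averaged from at least two separate experiments.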

[21] = test system: Semliki Forest virus; test: Antiviral activity against Semliki forest virus infected Vero cell lines.; format: functional; method in brief: as §2
[22] = test system: Coxsackievirus B4; test: Antiviral activity against Coxsackie B4 virus infected vero cell lines.; format: functional; conditions: Enterovirus B; method in brief: as §2
[23] = test system: Vero; test: Effects on cell morphology of Vero cell lines.; format: functional; conditions: Chlorocebus sabaeus
Method in brief: (§3)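 HeLa (human epithelial) or Vero (African green monkey kidney) cells were examined under the microscope for changes in normal morphology. The value is the minimum concentration causing a detectable alteration, averaged from at least two separate experiments.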

[24] = test system: Human respirovirus 3; test: Antiviral activity against parainfluenza 3 virus infected Vero cell lines.; format: functional; method in brief: as §2
[25] = test system: Mammalian orthoreovirus 1; test: Antiviral activity against Reo 1 virus infected vero cell lines.; format: functional; method in brief: as §2
[26] = test system: Sindbis virus; test: Antiviral activity against sindbis virus infected Vero cell lines.; format: functional; method in brief: as §2
[27] = test system: HeLa; test: Effects on cell morphology of HeLa cell lines.; format: functional; conditions: Homo sapiens; method in brief: as §3
[28] = test system: Vesicular stomatitis virus; test: Antiviral activity against vesicular stomatitis virus infected HEF cell lines.; format: functional; method in brief: as §1

Row | SMILES | MIC50 [1] [µg/mL] | MIC50 [2] [µg/mL] | MIC50 [3] [µg/mL] | MIC50 [4] [µg/mL] | MIC50 [5] [µg/mL] | MIC50 [9] [µg/mL] | MIC50 [10] [µg/mL] | MIC50 [11] [µg/mL] | MIC50 [12] [µg/mL] | MIC50 [13] [µg/mL] | MIC50 [14] [µg/mL] | MIC50 [15] [µg/mL] | MIC50 [16] [µg/mL] | MIC50 [21] [µg/mL] | MIC50 [22] [µg/mL] | MIC50 [23] [µg/mL] | MIC50 [24] [µg/mL] | MIC50 [25] [µg/mL] | MIC50 [26] [µg/mL] | MIC50 [27] [µg/mL] | also measured
1 | CC(N)C12CC3CC(CC(C3)C1)C2 (stereo not drawn) [RIMANTADINE] | 28 (≈ 156 µM) | > 12 | > 20 | 250 (≈ 1390 µM) | < 0.14 | – | – | – | – | – | – | – | – | – | – | – | – | – | – | – | –
2 | C1CCC2(NC1)C1CC3CC(C1)CC2C3 (stereo not drawn) | > 35 | 43 (≈ 209 µM) | 60 (≈ 292 µM) | > 250 | 0.24 (≈ 1.17 µM) | 100 (≈ 487 µM) | > 200 | > 200 | 400 (≈ 1950 µM) | > 200 | > 400 | > 400 | > 400 | > 400 | > 400 | > 400 | > 400 | > 400 | > 400 | > 400 | MIC50 [6]: > 40 µg/mL; MIC50 [7]: 93 µg/mL (≈ 453 µM); MIC50 [8]: > 40 µg/mL; MIC50 [17]: > 50 µg/mL; MIC50 [18]: > 50 µg/mL; MIC50 [19]: > 50 µg/mL; MIC50 [20]: > 50 µg/mL; MIC50 [28]: > 200 µg/mL
3 | NC(=O)c1ncn([C@@H]2O[C@H](CO)[C@@H](O)[C@H]2O)n1 [RIBAVIRIN] | 19 (≈ 77.8 µM) | 5.6 (≈ 22.9 µM) | 2.4 (≈ 9.83 µM) | > 250 | 48.7 (≈ 199 µM) | > 200 | > 200 | > 200 | 400 (≈ 1640 µM) | 20 (≈ 81.9 µM) | 20 (≈ 81.9 µM) | 20 (≈ 81.9 µM) | 10 (≈ 40.9 µM) | > 400 | > 400 | > 400 | 150 (≈ 614 µM) | 70 (≈ 287 µM) | > 400 | > 400 | MIC50 [28]: 20 µg/mL (≈ 81.9 µM)
4 | CC(C)(C)C1CCCN1CC12CC3CC(CC(C3)C1)C2 (stereo not drawn) | > 104 | > 100 | > 100 | > 250 | > 100 | > 100 | > 100 | > 100 | 200 (≈ 726 µM) | > 100 | > 100 | > 100 | > 100 | > 200 | > 200 | 400 (≈ 1450 µM) | > 200 | > 200 | > 200 | 200 (≈ 726 µM) | MIC50 [6]: > 40 µg/mL; MIC50 [7]: 72 µg/mL (≈ 261 µM); MIC50 [8]: > 40 µg/mL; MIC50 [17]: > 50 µg/mL; MIC50 [18]: 35 µg/mL (≈ 127 µM); MIC50 [19]: 20 µg/mL (≈ 72.6 µM); MIC50 [20]: > 50 µg/mL; MIC50 [28]: > 100 µg/mL
5 | C1COCC2(N1)C1CC3CC(C1)CC2C3 (stereo not drawn) | 29 (≈ 140 µM) | 13 (≈ 62.7 µM) | 20 (≈ 96.5 µM) | > 250 | 1.7 (≈ 8.2 µM) | > 200 | > 200 | > 200 | > 200 | > 200 | > 400 | > 400 | > 400 | > 400 | > 400 | > 400 | > 400 | > 400 | > 400 | > 400 | MIC50 [6]: > 200 µg/mL; MIC50 [7]: > 200 µg/mL; MIC50 [8]: 158 µg/mL (≈ 762 µM); MIC50 [17]: > 50 µg/mL; MIC50 [18]: > 50 µg/mL; MIC50 [19]: > 50 µg/mL; MIC50 [20]: > 50 µg/mL; MIC50 [28]: > 200 µg/mL
6 | CN1CCCC1C12CC3CC(CC(C3)C1)C2 (stereo not drawn) | > 34 | 60 (≈ 274 µM) | 60 (≈ 274 µM) | 250 (≈ 1140 µM) | 16.5 (≈ 75.2 µM) | > 100 | > 100 | > 100 | 200 (≈ 912 µM) | > 100 | > 400 | > 400 | > 400 | > 400 | > 400 | > 400 | > 400 | > 400 | > 400 | > 400 | MIC50 [6]: > 40 µg/mL; MIC50 [7]: 120 µg/mL (≈ 547 µM); MIC50 [8]: > 40 µg/mL; MIC50 [17]: > 50 µg/mL; MIC50 [18]: > 50 µg/mL; MIC50 [19]: > 50 µg/mL; MIC50 [20]: > 50 µg/mL; MIC50 [28]: > 100 µg/mL
